Compound activity as filed in PubChem BioAssay.
hERG protect = hERG (human) protection from proarrhythmic block; Q12809; CHO-hERG, FluxOR thallium flux, dofetilide IC70 present; activation (rescue from dofetilide block), less the hit threshold, % at 10 µM; hit rate 0.51% among 310,000;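 active means activation above the mean of controls blocked by dofetilide plus 5 SD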;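 further: thallium influx through hERG after potassium depolarization seen as dye fluorescence rise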
KCNK3 inh = human KCNK3 channel inhibition, primary screen; O14649; CHO-KCNK3 thallium flux, FluxOR fluorescence; hits give low values; B-score at 10 µM; hit rate 0.84% among 340,000;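 active means B-score under library mean minus 4 SD, starting fluorescence ratio at most library mean plus 5 SD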;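 further: more negative B-score means stronger inhibition of thallium flux through KCNK3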
Kir21 block = inhibitors of mouse Kir2.1 inward-rectifier potassium channel; hit rate 0.85% among 310,000; AID 1672; HEK293-Kir2.1, FluxOR thallium flux fluorescence; hits give low values; B-score at 10 µM;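 active means fluorescence ratio B-score at or below minus 3 SD of library scores, with starting-brightness B-score within 2 SD, cut at about -4.2 in these data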;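 further: channel flux triggered by added potassium and thallium sulfate stimulus; B-score of peak minus minimum fluorescence over baseline after thallium stimulus; more negative B-score means stronger Kir2.1 block with less thallium influx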
KCNQ1 pot = potentiators or activators of human KCNQ1 potassium channel; AID 2648; P51787; hit rate 0.35% among 310,000; CHO-K1 KCNQ1, thallium flux FluxOR fluorescence; hits give high values; B-score at 10 µM;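 active means fluorescence ratio B-score, a plate-corrected score, at least three library SD, with initial intensity B-score within 5 SD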
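Test system: CHO-K1 cells stably expressing KCNQ1 / Medium: assay buffer / Also added: depolarizing K+/Tl+ stimulus, K2SO4 and Tl2SO4 each 12.5 mM in 5x stock / Incubation: 90 min dye loading and 20 min compound exposure, both at room temperature / Signal: thallium influx via FluxOR fluorescence, kinetic imaging / Evaluation: B score of baseline-normalized fluorescence ratio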
KCNQ1 inh = inhibitors of human KCNQ1 potassium channel; P51787; CHO-K1 KCNQ1, FluxOR thallium flux fluorescence; hits give high values; B-score at 10 µM; hit rate 1.3% among 310,000;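 active means compounds whose thallium flux B-score, printed positive for inhibition, exceeds three library SD while starting fluorescence stays within three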;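 further: channel opened by potassium depolarization with thallium stimulus after 20 min compound exposure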
KCNK9 inh = blocks the human KCNK9 two-pore domain potassium channel; HEK293 KCNK9, FluxOR thallium flux fluorescence; hits give low values; hit rate 1.2% among 310,000; Q9NPC2; B-score at 10 µM;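 active means ratio B-score over 3 SD below the library mean, with starting fluorescence within 5 SD of its mean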;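 further: negative B-score means less thallium flux so channel inhibition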
KCNQ1 block val = human KCNQ1 channel inhibition, validation assay. shares compounds with KCNQ1 inh. KCNQ1 cell line, FluxOR thallium flux fluorescence. inhibition, % at 10 µM. hit rate 93% among 1,600. AID 588353;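 active means primary screen active, with duplicate mean exceeding buffer control mean plus 3 SD of buffer wells, cut at about 28% in these data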
CHO KCNQ1 ctr = KCNQ1 inhibitor counter-screen hit in parental CHO cells. shares compounds with KCNQ1 inh. parental CHO-K1, FluxOR thallium flux fluorescence ratio; hits give low values; zero means no signal rise above baseline. fluorescence ratio (Tl flux) at 10 µM. hit rate 21% among 1,600;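 active means mean of duplicate thallium-flux fluorescence ratios in parental host cells more than 5 SD below the buffer control mean, cut at about 0.38 in these data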;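 further: ratio is peak minus minimum fluorescence divided by baseline fluorescence; actives read low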
KCNQ1 ephys val = human KCNQ1 inhibition validated by electrophysiology; hit rate 20% among 490; KCNQ1-CHO cells, automated patch clamp current; calls only at 10 µM; shares compounds with KCNQ1 inh;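 active means KCNQ1 current drop exceeding 3 SD of negative control wells, seen in both duplicate runs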;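 further: steady state current during a 2 s step from -80 to +40 mV; negative values mean current inhibition and positive values mean potentiation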
KCNQ2 inh = rat KCNQ2 inhibition in KCNQ1 inhibitor specificity screen. shares compounds with KCNQ1 inh. KCNQ2 cells, FluxOR thallium flux fluorescence. inhibition, % at 10 µM. hit rate 71% among 1,600. AID 651746;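 active means mean percent inhibition of the KCNQ2 thallium signal more than 5 SD above the buffer-only control wells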;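 further: KCNQ2 expressed in CHO cells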
Target sequence (O88943 whole entry, looked up): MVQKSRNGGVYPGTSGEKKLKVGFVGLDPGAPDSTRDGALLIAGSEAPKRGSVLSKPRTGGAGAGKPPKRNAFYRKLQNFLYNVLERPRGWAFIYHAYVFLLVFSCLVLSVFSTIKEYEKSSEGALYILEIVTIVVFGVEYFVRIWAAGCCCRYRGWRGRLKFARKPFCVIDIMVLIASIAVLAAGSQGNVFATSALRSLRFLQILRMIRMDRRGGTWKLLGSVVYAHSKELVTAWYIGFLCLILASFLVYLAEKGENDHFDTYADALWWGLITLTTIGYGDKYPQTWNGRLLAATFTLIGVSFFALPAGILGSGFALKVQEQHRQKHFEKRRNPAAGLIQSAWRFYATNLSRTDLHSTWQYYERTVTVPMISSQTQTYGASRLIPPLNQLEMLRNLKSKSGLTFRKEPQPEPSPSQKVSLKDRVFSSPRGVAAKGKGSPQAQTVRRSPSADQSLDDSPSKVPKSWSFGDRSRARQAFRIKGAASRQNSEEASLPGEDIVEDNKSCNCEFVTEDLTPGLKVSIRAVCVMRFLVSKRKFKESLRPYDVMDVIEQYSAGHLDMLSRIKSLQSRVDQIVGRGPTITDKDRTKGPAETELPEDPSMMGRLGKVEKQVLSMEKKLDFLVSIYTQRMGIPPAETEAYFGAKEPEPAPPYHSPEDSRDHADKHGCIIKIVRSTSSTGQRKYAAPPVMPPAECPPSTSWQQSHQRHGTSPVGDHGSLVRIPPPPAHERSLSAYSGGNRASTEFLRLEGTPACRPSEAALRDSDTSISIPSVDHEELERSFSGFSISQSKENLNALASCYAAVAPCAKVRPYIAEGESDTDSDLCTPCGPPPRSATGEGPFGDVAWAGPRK
KCNQ1-KCNE1 inh = human KCNQ1/KCNE1 inhibition in KCNQ1 specificity screen | KCNQ1/KCNE1 cells, FluxOR thallium flux fluorescence | shares compounds with KCNQ1 inh | inhibition, % at 10 µM | hit rate 77% among 1,600;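 active means mean percent inhibition of duplicate wells above the buffer-only control mean plus 3 SD of those controls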
KCNK9 inh conf = human KCNK9 inhibitor confirmation | shares compounds with KCNK9 inh | HEK293 KCNK9 cells, FluxOR thallium flux fluorescence | inhibition, % at 10 µM | hit rate 43% among 4,900 | AID 492992;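 active means thallium signal inhibited by more than 5 SD of the compound-free buffer control wells, on both duplicate plates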
Kir2-1 spec = selectivity of KCNK9 modulators against mouse Kir2.1; shares compounds with KCNK9 inh; hit rate 4% among 4,900; AID 492993; Kir2.1 cells, FluxOR thallium flux fluorescence; inhibition, % at 10 µM;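 active means thallium signal drop more than 5 SD beyond the mean of the no-compound control wells, seen in both duplicate plates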;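 further: signal is fluorescence rise after thallium addition divided by baseline fluorescence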
HEK293 Tl ctr = second counter-screen for KCNK9 modulators: effect in non-induced cells. hit rate 40% among 4,900. non-induced KCNK9-HEK293, FluxOR thallium flux. shares compounds with KCNK9 inh. inhibition, % at 10 µM. AID 492997;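 active means thallium signal drop beyond 5 SD of the untreated control mean, on both duplicate plates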
KCNK3 inh conf = human KCNK3 channel inhibition, confirmation assay; shares compounds with KCNK3 inh; CHO-KCNK3 thallium flux, FluxOR fluorescence; 0% buffer, 100% carvedilol maximal block; ratio percent of control, % at 10 µM; hit rate 99% among 2,400;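 active means ratio percent of control, averaged over triplicates, above buffer control mean plus 5 SD, cut at about 64% in these data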;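 further: ratio is the fluorescence rise from min to max over baseline after thallium stimulus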
KCNK3 uninduced = counter-screen for KCNK3 inhibitors: effect in non-induced cells. shares compounds with KCNK3 inh. non-induced KCNK3 parental cells, FluxOR thallium flux; hits give low values. thallium flux ratio (lower = more inhibition) at 10 µM. hit rate 40% among 2,400;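 active means thallium flux ratio, averaged over three wells, more than 5 SD below the buffer control mean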;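 further: host cells are CHO cells without KCNK3 induction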
Of the large screens only hits and unclear results are named; the others gave an inactive call (follow-up assays come after a bar, where shown). Only some compounds are listed: those with a hit (about 3.8% of all), similar ones and a draw of the others.

Cc1cc(C)cc(OCC(O)CN2CCC(CN3C(=O)c4cccc5cccc(c45)C3=O)CC2)c1 (centres undefined)	KCNK3 inh -9.5, KCNQ1 inh 9 | KCNQ1 block val 128 | CHO KCNQ1 ctr inactive | KCNQ1 ephys val inactive | KCNQ2 inh 99% | KCNQ1-KCNE1 inh 138% | KCNK9 inh conf inactive | Kir2-1 spec inactive | HEK293 Tl ctr inactive | KCNK3 inh conf 111 | KCNK3 uninduced inactive
COc1ccc(N2CCN(c3ncnc4scc(-c5ccccc5)c34)CC2)cc1	KCNK3 inh -11, KCNQ1 inh 6, KCNK9 inh -12 | KCNQ1 block val 93 | CHO KCNQ1 ctr inactive | KCNQ1 ephys val inactive | KCNQ2 inh 106% | KCNQ1-KCNE1 inh 108% | KCNK9 inh conf 28% | Kir2-1 spec inactive | HEK293 Tl ctr inactive | KCNK3 inh conf 117 | KCNK3 uninduced inactive
CC(C(=O)NCC1CCCCC1)N(C)Cc1ccc(Cl)cc1 (centres undefined)	KCNK3 inh -9.7, KCNQ1 inh 9, KCNK9 inh -7.2 | KCNQ1 block val 76 | CHO KCNQ1 ctr 0.38 | KCNQ2 inh 69% | KCNQ1-KCNE1 inh 98% | KCNK3 inh conf 105 | KCNK3 uninduced inactive
CSc1cccc(NC(=O)Nc2ccccc2C(N)=O)c1	none
CCOc1ccc(NC(=O)c2ccco2)cc1	none
O=C(CN1CCN(c2ccccn2)CC1)N1c2ccccc2Sc2ccc(C(F)(F)F)cc21	none | KCNK9 inh conf inactive | Kir2-1 spec inactive | HEK293 Tl ctr inactive
O=C(COC(=O)c1ccc(S(=O)(=O)C(F)F)cc1)Nc1ccccc1C(=O)NC1CC1	none (no result: hERG protect, Kir21 block, KCNQ1 pot, KCNQ1 inh, KCNK9 inh)
COc1ccc(NS(=O)(=O)c2cccs2)cc1S(=O)(=O)N1CCOCC1	none
Cc1cc(OCC(=O)Nc2ccccc2N2CCCC2)ccc1C(C)C	KCNK3 inh -9, KCNQ1 inh 9 | KCNQ1 block val 72 | CHO KCNQ1 ctr inactive | KCNQ2 inh 82% | KCNQ1-KCNE1 inh 100% | KCNK3 inh conf 112 | KCNK3 uninduced inactive
COc1cc(-c2c(NC(=O)c3ccco3)oc3ccccc3c2=O)cc(OC)c1OC	none
COc1ccc(C(C)(C)C)cc1NC(=O)CNc1cccc2ccccc12	none | KCNK9 inh conf inactive | Kir2-1 spec inactive | HEK293 Tl ctr inactive
Cc1cccc(OCC(=O)Oc2ccc(Cl)cc2)c1	none
O=C(Nc1ccccc1)OCCOc1ccc(Cl)cc1Cl	none (no result: hERG protect, Kir21 block, KCNQ1 pot, KCNQ1 inh, KCNK9 inh)
CSc1cccc(NC(=O)N2CCc3ccc(NC(=O)c4ccccn4)cc3C2)c1	KCNK3 inh -11, KCNQ1 inh 6 | KCNQ1 block val 112 | CHO KCNQ1 ctr inactive | KCNQ1 ephys val inactive | KCNQ2 inh 104% | KCNQ1-KCNE1 inh 178% | KCNK3 inh conf 112 | KCNK3 uninduced 0.16
CC(C)=CCc1c(O)cc2oc3c(CC=C(C)C)c(O)c(O)c(CC=C(C)C)c3c(=O)c2c1O	KCNK3 inh -9.2, KCNQ1 inh 16, KCNK9 inh -13 | KCNQ1 block val 150 | CHO KCNQ1 ctr 0.35 | KCNQ2 inh 124% | KCNQ1-KCNE1 inh active | KCNK9 inh conf 62% | Kir2-1 spec inactive | HEK293 Tl ctr 34% | KCNK3 inh conf 146 | KCNK3 uninduced 0.11
CCOC(=O)c1c(NC(=O)C(C)OC(=O)c2ccc(NC(=O)CC#N)cc2)sc2c1CCCC2 (centres undefined)	KCNK3 inh -9.1, KCNQ1 inh 8 | KCNQ1 block val 104 | CHO KCNQ1 ctr inactive | KCNQ1 ephys val inactive | KCNQ2 inh 91% | KCNQ1-KCNE1 inh 187% | KCNK3 inh conf 87 | KCNK3 uninduced 0.14
O=C1[C@@H]2[C@@H]3C[C@@H]([C@H]4ON=C(c5ccc(Cl)cc5)[C@@H]34)[C@@H]2C(=O)N1C1CCCCC1	none | KCNK9 inh conf inactive | Kir2-1 spec inactive | HEK293 Tl ctr inactive
Cc1cc(NC(=O)CSc2nc3c(c(=O)n2C)SCC3)no1	none
COc1ccccc1NC(=O)c1cc2cc(Br)ccc2cc1O	KCNK3 inh -8.8, KCNQ1 inh 9 | KCNQ1 block val 126 | CHO KCNQ1 ctr inactive | KCNQ1 ephys val inactive | KCNQ2 inh 97% | KCNQ1-KCNE1 inh 107% | KCNK3 inh conf 135 | KCNK3 uninduced 0.11
CC(=O)NNc1ncnc2ccccc12	none
CC(C(=O)NCC1CCCCC1)N(C)Cc1ccc(Br)cc1 (centres undefined)	KCNK3 inh -15, KCNQ1 inh 8 | KCNQ1 block val 69 | CHO KCNQ1 ctr inactive | KCNQ2 inh 92% | KCNQ1-KCNE1 inh 66% | KCNK3 inh conf 121 | KCNK3 uninduced 0.16
Cc1cccc2nc(-c3cccnc3)c(NCCC(C)C)n12	hERG protect 4.9, KCNK3 inh -10, KCNQ1 inh 11, KCNK9 inh -9.1 | KCNQ1 block val 139 | CHO KCNQ1 ctr 0.37 | KCNQ2 inh 119% | KCNQ1-KCNE1 inh 157% | KCNK9 inh conf 37% | Kir2-1 spec inactive | HEK293 Tl ctr 36% | KCNK3 inh conf 141 | KCNK3 uninduced 0.13
CC1=C(C(=O)OC2CCCCCC2)C(c2ccc(C)o2)C2=C(CCCC2=O)N1 (centres undefined)	none
